Experimental findings from ChEMBL document CHEMBL1671840, “Design, Synthesis, and Preclinical Characterization of the Selective Androgen Receptor Modulator (SARM) RAD140” (ACS Med Chem Lett, 2011) are described below.

A short description of series [1]: Oral bioavailability in rat. In kind it is ADME, organism-based. To be noted: in vivo.
A short description of series [2]: Half life in rat microsomes. In kind it is ADME, Microsome.
A short description of series [3]: Half life in monkey microsomes. In kind it is ADME, Macaca mulatta, Microsome. To be noted: rhesus monkey.
Series [4] in a line: Half life in human microsomes. In kind it is ADME, Microsome.
The nature of series [5]: Oral bioavailability in monkey. In kind it is ADME, organism-based, Macaca mulatta. To be noted: rhesus monkey, in vivo.
The next series addresses T1, Androgen receptor (Homo sapiens, UniProt P10275).
T1 sequence (P10275 whole entry): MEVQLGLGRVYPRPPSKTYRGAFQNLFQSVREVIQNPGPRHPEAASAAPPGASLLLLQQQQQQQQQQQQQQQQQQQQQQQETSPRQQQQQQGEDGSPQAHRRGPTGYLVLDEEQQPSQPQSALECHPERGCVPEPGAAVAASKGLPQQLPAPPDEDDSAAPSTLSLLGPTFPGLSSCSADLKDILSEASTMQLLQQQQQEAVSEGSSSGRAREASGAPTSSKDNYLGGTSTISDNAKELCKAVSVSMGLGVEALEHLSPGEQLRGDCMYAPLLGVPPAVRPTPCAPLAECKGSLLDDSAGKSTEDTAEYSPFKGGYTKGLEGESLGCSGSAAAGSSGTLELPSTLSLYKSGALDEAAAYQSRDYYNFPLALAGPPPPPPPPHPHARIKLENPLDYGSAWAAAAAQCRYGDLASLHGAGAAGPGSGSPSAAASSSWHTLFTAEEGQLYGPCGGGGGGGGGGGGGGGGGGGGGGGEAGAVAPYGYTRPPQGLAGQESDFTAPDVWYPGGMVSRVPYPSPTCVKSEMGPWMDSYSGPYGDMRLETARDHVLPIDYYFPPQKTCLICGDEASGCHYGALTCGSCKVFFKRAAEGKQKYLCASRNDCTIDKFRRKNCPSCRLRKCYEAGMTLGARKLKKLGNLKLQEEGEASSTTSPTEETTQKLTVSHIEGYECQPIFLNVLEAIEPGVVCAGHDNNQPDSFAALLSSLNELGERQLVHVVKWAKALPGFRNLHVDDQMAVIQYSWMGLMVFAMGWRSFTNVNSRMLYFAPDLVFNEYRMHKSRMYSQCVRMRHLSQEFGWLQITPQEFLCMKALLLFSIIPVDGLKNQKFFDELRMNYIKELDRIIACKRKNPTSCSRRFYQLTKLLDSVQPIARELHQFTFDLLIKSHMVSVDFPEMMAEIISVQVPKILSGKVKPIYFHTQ
The experiment in a line: Displacement of fluorescent-tagged R1881 from androgen receptor after 4 hrs by fluorometric assay.

For a further series, the target named is T2, Progesterone receptor (Homo sapiens, UniProt P06401).
T2 sequence (P06401 whole entry): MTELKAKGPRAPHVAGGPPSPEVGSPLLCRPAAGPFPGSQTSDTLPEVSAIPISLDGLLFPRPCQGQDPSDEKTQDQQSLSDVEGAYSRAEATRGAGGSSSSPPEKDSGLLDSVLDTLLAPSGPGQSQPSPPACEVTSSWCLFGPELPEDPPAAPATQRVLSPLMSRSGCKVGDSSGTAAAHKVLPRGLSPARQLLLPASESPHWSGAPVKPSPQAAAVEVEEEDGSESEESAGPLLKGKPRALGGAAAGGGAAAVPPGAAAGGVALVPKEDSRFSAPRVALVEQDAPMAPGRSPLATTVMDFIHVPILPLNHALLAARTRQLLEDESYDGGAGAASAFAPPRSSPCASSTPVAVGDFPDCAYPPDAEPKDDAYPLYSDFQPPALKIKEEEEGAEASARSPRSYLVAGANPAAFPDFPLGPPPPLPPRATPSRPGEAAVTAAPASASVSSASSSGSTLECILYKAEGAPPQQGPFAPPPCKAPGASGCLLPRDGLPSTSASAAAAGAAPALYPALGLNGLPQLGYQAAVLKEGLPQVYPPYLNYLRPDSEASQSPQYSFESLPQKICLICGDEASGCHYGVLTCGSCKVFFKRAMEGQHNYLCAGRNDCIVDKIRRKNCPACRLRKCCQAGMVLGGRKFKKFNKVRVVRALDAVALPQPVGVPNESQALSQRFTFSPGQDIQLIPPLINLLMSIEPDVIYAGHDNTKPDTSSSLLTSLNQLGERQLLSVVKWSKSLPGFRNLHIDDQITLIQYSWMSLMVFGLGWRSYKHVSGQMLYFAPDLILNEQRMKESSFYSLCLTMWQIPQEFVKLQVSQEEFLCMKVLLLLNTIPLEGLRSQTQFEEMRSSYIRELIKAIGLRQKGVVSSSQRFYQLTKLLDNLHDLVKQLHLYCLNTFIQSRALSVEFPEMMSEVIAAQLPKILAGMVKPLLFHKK
The experiment in a line: Binding affinity to progesterone receptor.

Series [6] has as its system Rattus norvegicus. Briefly: Androgenic activity in young intact rat assessed as increase of prostate weight at 30 mg/kg, po qd for 11 days. Format: functional, organism-based. Details: dose 30 mg/kg. To be noted: Prostate gland.
Series [7] deals with Rattus norvegicus. The experiment in a line: Androgenic activity in young intact rat assessed as increase of levator ani bulbocavernosus muscle weight at 0.1 mg/kg, po qd for 11 days. To be noted: Muscle tissue. Set-up: dose 0.1 mg/kg. In kind it is functional, organism-based.
Series [8] relates to Rattus norvegicus. The experiment in a line: Androgenic activity in castrated immature rat assessed as increase of levator ani bulbocavernosus muscle weight at 0.03 mg/kg, po qd for 11 days. In kind it is functional, organism-based. Set-up: dose 0.03 mg/kg. The note with it: Muscle tissue.
The subject of series [9] is Rattus norvegicus. The experiment in a line: Androgenic activity in castrated immature rat assessed as increase of levator ani bulbocavernosus muscle weight at 0.3 mg/kg, po qd for 11 days. Format: functional, organism-based. Details: dose 0.3 mg/kg. To be noted: Muscle tissue.
Series [10] deals with Rattus norvegicus. The experiment in a line: Androgenic activity in young intact rat assessed as increase of levator ani bulbocavernosus muscle weight at 0.3 mg/kg, po qd for 11 days. Format: functional, organism-based. Details: dose 0.3 mg/kg. The note with it: Muscle tissue.
Series [11] has as its system Rattus norvegicus. The experiment in a line: Androgenic activity in young intact rat assessed as increase of levator ani bulbocavernosus muscle weight at 0.5 mg/kg, sc qd for 11 days. In kind it is functional, organism-based. Details: dose 0.5 mg/kg. To be noted: Muscle tissue.
In series [12] the test system is Rattus norvegicus. Briefly: Androgenic activity in young intact rat assessed as increase of prostate weight at 0.5 mg/kg, sc qd for 11 days. The note with it: Prostate gland. In kind it is functional, organism-based. Set-up: dose 0.5 mg/kg.
In series [13] the test system is Cynomolgus monkey. The experiment in a line: Androgenic activity in cynomolgus monkey assessed as increase of body weight at 0.1 mg/kg, po qd for 28 days. In kind it is functional, Macaca fascicularis. Put shortly:
(§1)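 Monkeys in groups of 3, grouped from day -21 and weighed at each time point. Oral dosing at 0.01, 0.1 or 1 mg/kg for 28 days, then 21 days off-dose. Each animal's weight change over the pre-dose weeks served as baseline; baseline-subtracted change from day -1 to day 29 was tested statistically.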

Series [14] deals with Cynomolgus monkey. The experiment in a line: Androgenic activity in cynomolgus monkey assessed as increase of body weight at 1 mg/kg, po qd for 28 days. Set-up: dose 1 mg/kg. The note with it: Macaca fascicularis. Format: functional, organism-based. Put shortly: as §1
Series [15] deals with Cynomolgus monkey. Briefly: Androgenic activity in cynomolgus monkey assessed as effect on lean tissue weight at up to 1 mg/kg, po qd for 28 days measured after 24 hrs of last post dose. To be noted: Macaca fascicularis. In kind it is functional, organism-based. Set-up: dose 1 mg/kg. Put shortly:
(§2)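 Monkeys, 3 per group, dosed orally at 0.01, 0.1 or 1 mg/kg for 28 days. DEXA scans on day -2 and day 29 gave fat and lean tissue mass. Mean change per group, with SD.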

For series [16], the system named is Cynomolgus monkey. Briefly: Androgenic activity in cynomolgus monkey assessed as effect on fat mass at up to 1 mg/kg, po qd for 28 days measured after 24 hrs of last post dose. In kind it is functional, organism-based. Details: dose 1 mg/kg. To be noted: Macaca fascicularis. Put shortly: as §2

Molecules are shown by their SMILES. Activity calls are given as the source filed them. Bounds are passed on as bounds.

Compound `Cc1c(N[C@@H](c2nnc(-c3ccccc3)o2)[C@H](C)O)ccc(C#N)c1Cl` registered a bioavailability in series [1] of under 5%.

Turning to `Cc1c(N[C@@H](c2nnc(-c3ccc(C#N)cc3)o2)[C@H](C)O)ccc(C#N)c1Cl` [RAD-140], the bioavailability in [1] came out at 27%; in [5] it was 65%. The half-life in series [2], in series [3] and in series [4] was over 2 h each time. For the same compound, the Ki at Androgen receptor was 7 nM. At Progesterone receptor, this compound had an IC50 of 750 nM. Also, the outcome with Rattus norvegicus [6], in the series with Cynomolgus monkey [15] and in the series with Cynomolgus monkey [16] was inactive. In addition, the result in the series on Rattus norvegicus [7], in the series with Rattus norvegicus [8], in the series on Rattus norvegicus [9], with Rattus norvegicus [10], with Rattus norvegicus [11] and with Rattus norvegicus [12] was Active. Besides, in the series on Cynomolgus monkey [14], the outcome was Active. Besides, in the series on Cynomolgus monkey [13], the Activity is given as 10%.

Usually bioavailability stands for the share of a dose that reaches the circulation, judged against a reference dose that is usually intravenous. One may read the half-life as the time needed for the level to fall by half in the phase considered. As a reminder, the Ki is the equilibrium dissociation constant of an inhibitor or competing ligand from its target. For orientation: IC50 means the point on the concentration scale where inhibition reaches its midpoint.
